Test results taken from ChEMBL document CHEMBL3525931, “Stereoselective interaction of pantoprazole with ABCG2. II. In vitro flux analysis” (Drug Metab Dispos, 2012).

Experiments:
ABCG2 [1] = biological target: T1, ABCG2 (Homo sapiens, UniProt Q9UNQ0); test: Asymmetry efflux ratio in MDCK2 cells expressing human ABCG2 assessed as ABCG2-mediated drug transport ratio at 3 uM after 0.5 to 1 hrs by HPLC method; format: ADME, cell-based
T1 sequence (Q9UNQ0 whole entry): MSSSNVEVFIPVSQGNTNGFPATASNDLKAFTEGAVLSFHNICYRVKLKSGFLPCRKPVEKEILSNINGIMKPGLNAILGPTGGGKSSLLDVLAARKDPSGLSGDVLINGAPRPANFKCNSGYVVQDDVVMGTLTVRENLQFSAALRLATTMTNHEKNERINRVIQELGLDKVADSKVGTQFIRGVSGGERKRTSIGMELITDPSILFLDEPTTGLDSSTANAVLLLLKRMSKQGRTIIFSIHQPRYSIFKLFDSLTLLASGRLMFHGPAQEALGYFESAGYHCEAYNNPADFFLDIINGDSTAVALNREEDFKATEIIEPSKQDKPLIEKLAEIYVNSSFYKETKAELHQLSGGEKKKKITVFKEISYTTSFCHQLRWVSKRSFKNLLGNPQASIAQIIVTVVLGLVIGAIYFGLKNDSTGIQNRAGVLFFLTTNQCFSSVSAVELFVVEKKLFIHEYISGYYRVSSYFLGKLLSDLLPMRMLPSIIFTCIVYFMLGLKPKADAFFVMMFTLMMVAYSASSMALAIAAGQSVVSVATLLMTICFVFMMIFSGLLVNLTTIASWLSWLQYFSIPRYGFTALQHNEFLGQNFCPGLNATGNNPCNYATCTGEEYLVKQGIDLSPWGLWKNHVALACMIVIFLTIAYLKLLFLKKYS
Procedure, shortened: (§1)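 Mock (empty pcDNA3.1) or rat Abcg2/human ABCG2-transfected MDCKII, G418-selected, seeded on 3.0-μm Transwell filters at 1.0×10^6 cells/well, grown 4 days to TEER >200 Ω·cm². Single isomer loaded apical or basolateral in serum-free Opti-MEM I with 0.2 μCi/ml [3H]mannitol, 37°C 5% CO2. Receiver sampled at 0.5 and 1 h. Quantified by HPLC-UV 290 nm. Permeability = initial rate/(area × donor concentration). Efflux ratio = B→A rate / A→B rate. n = 3, mean ± S.D.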

[2] = biological target: T2, Broad substrate specificity ATP-binding cassette transporter ABCG2 (Rattus norvegicus, UniProt Q80W57); test: Observed permeability in MDCK2 cells expressing rat ABCG2 assessed as ABCG2-mediated apical to basolateral transport at 50 uM after 0.5 to 1 hrs by HPLC method; format: ADME, cell-based; conditions: mdck-ii; procedure, shortened: as §1
T2 sequence (Q80W57 whole entry): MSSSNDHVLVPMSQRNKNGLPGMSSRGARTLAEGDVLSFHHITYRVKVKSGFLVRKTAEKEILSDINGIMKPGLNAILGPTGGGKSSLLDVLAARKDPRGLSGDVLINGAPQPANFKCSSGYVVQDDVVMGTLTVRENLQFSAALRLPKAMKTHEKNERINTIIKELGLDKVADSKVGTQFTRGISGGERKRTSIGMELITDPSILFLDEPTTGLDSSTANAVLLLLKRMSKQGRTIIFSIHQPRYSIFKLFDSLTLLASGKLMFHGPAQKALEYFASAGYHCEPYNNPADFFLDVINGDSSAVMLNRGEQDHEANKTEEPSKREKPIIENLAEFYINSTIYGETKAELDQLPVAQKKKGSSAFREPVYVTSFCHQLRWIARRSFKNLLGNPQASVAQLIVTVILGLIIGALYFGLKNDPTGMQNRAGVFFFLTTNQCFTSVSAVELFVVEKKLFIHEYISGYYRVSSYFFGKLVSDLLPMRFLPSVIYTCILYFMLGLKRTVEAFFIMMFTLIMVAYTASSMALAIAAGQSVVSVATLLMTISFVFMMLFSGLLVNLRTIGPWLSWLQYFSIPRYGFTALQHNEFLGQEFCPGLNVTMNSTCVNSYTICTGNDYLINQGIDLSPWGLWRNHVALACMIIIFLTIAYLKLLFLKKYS

ABCG2 [3] = biological target: T3, ABCG2 (Rattus norvegicus, UniProt Q80W57); test: Asymmetry efflux ratio in MDCK2 cells expressing rat ABCG2 assessed as ABCG2-mediated drug transport ratio at 30 uM after 0.5 to 1 hrs by HPLC method; format: ADME, cell-based; procedure, shortened: as §1
T3 sequence (Q80W57 whole entry): T2 sequence (Q80W57 whole entry)

[4] = Observed permeability in MDCK2 cells assessed as apical to basolateral transport at 50 uM after 0.5 to 1 hrs by HPLC method; format: ADME, cell-based, Canis lupus familiaris; conditions: dog, mdck-ii; procedure, shortened: as §1
ABCG2 [5] = biological target: T1, ABCG2; test: Asymmetry efflux ratio in MDCK2 cells expressing human ABCG2 assessed as ABCG2-mediated drug transport ratio at 10 uM after 0.5 to 1 hrs by HPLC method; format: ADME, cell-based; procedure, shortened: as §1
[6] = Observed permeability in MDCK2 cells assessed as apical to basolateral transport at 10 uM after 0.5 to 1 hrs by HPLC method; format: ADME, cell-based, Canis lupus familiaris; conditions: dog, mdck-ii; procedure, shortened: as §1
[7] = biological target: T4, Broad substrate specificity ATP-binding cassette transporter ABCG2 (Homo sapiens, UniProt Q9UNQ0); test: Observed permeability in MDCK2 cells expressing human ABCG2 assessed as ABCG2-mediated basolateral to apical transport at 3 uM after 0.5 to 1 hrs by HPLC method; format: ADME, cell-based; conditions: mdck-ii; procedure, shortened: as §1
T4 sequence (Q9UNQ0 whole entry): T1 sequence (Q9UNQ0 whole entry)

[8] = biological target: T4, Broad substrate specificity ATP-binding cassette transporter ABCG2; test: Maximum drug transport rate in MDCK2 cells expressing human ABCG2 assessed as ABCG2-mediated transport by HPLC method; format: ADME, cell-based; conditions: mdck-ii
Procedure, shortened: (§2)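 Kinetics came from the same Transwell bidirectional flux runs in rat Abcg2- or human ABCG2-MDCKII, with donor 3–200 μM single isomer. Cellular concentrations were predicted from a three-compartment model using PS_D from mock cells and PS_PC from mannitol. Apparent apical efflux permeability was fitted against predicted cellular concentration by saturable kinetics to give K_M and T_max.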

[9] = biological target: T4, Broad substrate specificity ATP-binding cassette transporter ABCG2; test: Observed permeability in MDCK2 cells expressing human ABCG2 assessed as ABCG2-mediated apical to basolateral transport at 10 uM after 0.5 to 1 hrs by HPLC method; format: ADME, cell-based; conditions: mdck-ii; procedure, shortened: as §1
[10] = Observed permeability in MDCK2 cells assessed as basolateral to apical transport at 200 uM after 0.5 to 1 hrs by HPLC method; format: ADME, cell-based, Canis lupus familiaris; conditions: dog, mdck-ii; procedure, shortened: as §1
[11] = Asymmetry efflux ratio in MDCK2 cells assessed as drug transport ratio at 30 uM after 0.5 to 1 hrs by HPLC method; format: ADME, cell-based, Canis lupus familiaris, MDCK-II; conditions: dog, MDCK; procedure, shortened: as §1
[12] = biological target: T2, Broad substrate specificity ATP-binding cassette transporter ABCG2; test: Maximum drug transport rate in MDCK2 cells expressing rat ABCG2 assessed as ABCG2-mediated transport by HPLC method; format: ADME, cell-based; conditions: mdck-ii; procedure, shortened: as §2
[13] = Observed permeability in MDCK2 cells assessed as apical to basolateral transport at 3 uM after 0.5 to 1 hrs by HPLC method; format: ADME, cell-based, Canis lupus familiaris; conditions: dog, mdck-ii; procedure, shortened: as §1
ABCG2 [14] = biological target: T3, ABCG2; test: Asymmetry efflux ratio in MDCK2 cells expressing rat ABCG2 assessed as ABCG2-mediated drug transport ratio at 3 uM after 0.5 to 1 hrs by HPLC method; format: ADME, cell-based; procedure, shortened: as §1
[15] = biological target: T4, Broad substrate specificity ATP-binding cassette transporter ABCG2; test: Observed permeability in MDCK2 cells expressing human ABCG2 assessed as ABCG2-mediated apical to basolateral transport at 50 uM after 0.5 to 1 hrs by HPLC method; format: ADME, cell-based; conditions: mdck-ii; procedure, shortened: as §1
ABCG2 [16] = biological target: T1, ABCG2; test: Asymmetry efflux ratio in MDCK2 cells expressing human ABCG2 assessed as ABCG2-mediated drug transport ratio at 30 uM after 0.5 to 1 hrs by HPLC method; format: ADME, cell-based; procedure, shortened: as §1
[17] = Observed permeability in MDCK2 cells assessed as basolateral to apical transport at 3 to 200 uM after 0.5 to 1 hrs by HPLC method; format: ADME, cell-based, Canis lupus familiaris; conditions: dog, mdck-ii; procedure, shortened: as §1

Compound `COc1ccnc(C[S@@+]([O-])c2nc3cc(OC(F)F)ccc3[nH]2)c1OC` has an efflux ratio at 3 µM (ABCG2 [1]) of 8.61, a Papp [2] of 79.1 uL/hr/cm2 and an efflux ratio at 30 µM (ABCG2 [3]) of 6.16. For the same compound, the Papp [4] was 123 uL/hr/cm2, the efflux ratio at 10 µM (ABCG2 [5]) was 5.81 and the Papp [6] was 114 uL/hr/cm2. It also gave a Papp [7] of 258 uL/hr/cm2, a Drug transport [8] of 10.2 nmol/hr.cm2 and a Papp [9] of 42.2 uL/hr/cm2. For the same compound, the Papp [10] was 140 uL/hr/cm2, the efflux ratio at 30 µM [11] was 1.06 and the Drug transport [12] was 7.86 nmol/hr.cm2. It also gave a Papp [13] of 116 uL/hr/cm2, an efflux ratio at 3 µM (ABCG2 [14]) of 18.7 and a Papp [15] of 79.6 uL/hr/cm2. The efflux ratio at 30 µM (ABCG2 [16]) was 5.5 and the Papp [17] was 126 uL/hr/cm2.

In the case of `COc1ccnc(C[S@+]([O-])c2nc3cc(OC(F)F)ccc3[nH]2)c1OC`, the efflux ratio at 3 µM (ABCG2 [1]) is reported as 15, the Papp [2] is reported as 109 uL/hr/cm2 and the efflux ratio at 30 µM (ABCG2 [3]) is reported as 1.63. It also gave a Papp [4] of 121 uL/hr/cm2, an efflux ratio at 10 µM (ABCG2 [5]) of 8.06 and a Papp [6] of 123 uL/hr/cm2. The Papp [7] was 254 uL/hr/cm2, the Drug transport [8] was 3.29 nmol/hr.cm2 and the Papp [9] was 31.6 uL/hr/cm2. For the same compound, the Papp [10] was 135 uL/hr/cm2, the efflux ratio at 30 µM [11] was 1.07 and the Drug transport [12] was 2.49 nmol/hr.cm2. It also gave a Papp [13] of 118 uL/hr/cm2, an efflux ratio at 3 µM (ABCG2 [14]) of 34 and a Papp [15] of 109 uL/hr/cm2. For the same compound, the efflux ratio at 30 µM (ABCG2 [16]) was 3.12 and the Papp [17] was 127 uL/hr/cm2.
